The results in this text go back to ChEMBL document CHEMBL1140751, “Novel sst5-selective somatostatin dicarba-analogues: synthesis and conformation-affinity relationships” (J Med Chem, 2008).

Numbered stars: 1 amine (or outer) side, 2 acyl side, 3 side chain; on linkers, the order of the positions; unused ones are H or OH. Bridge positions count the residues as written; N and C are the ends. Square brackets hold non-standard residues; d marks the D form. Peptide text beside a SMILES is read from it. Phe(Nα-(CH2)3CO) = O=C([C@H](Cc1ccccc1)N(CCCC(=O)[*:3])[*:1])[*:2]; N(2-aminoethyl)Phe = O=C([C@H](Cc1ccccc1)N(CCN[*:3])[*:1])[*:2] Some results are limits rather than exact numbers.

Assay [1] addresses Somatostatin receptor type 1 (Homo sapiens, UniProt P30872). The experiment in a line: Displacement of [125I](Leu8,D-Trp22,Tyr25)-SRIF28 from human sst1 receptor. The method in brief: (§1)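 Membranes came from CHO-K1 and CCL39 cells stably expressing the human sst1–sst5 receptors. Receptor autoradiography was performed on 20 µm pellet sections mounted on slides. IC50 was derived from signal quantified by computer-assisted image processing.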

Assay [2] addresses T1, Somatostatin receptor type 5 (Homo sapiens, UniProt P35346). Briefly: Displacement of [125I](Leu8,D-Trp22,Tyr25)-SRIF28 from human sst5 receptor. In outline: as §1
(In a radioligand displacement assay an active substance lowers the binding of a labelled ligand.)

In assay [3] the target is Somatostatin receptor type 4 (Homo sapiens, UniProt P31391). Briefly: Displacement of [125I](Leu8,D-Trp22,Tyr25)-SRIF28 from human sst4 receptor. The method in brief: as §1
Sequence of Somatostatin receptor type 4 (P31391 whole entry): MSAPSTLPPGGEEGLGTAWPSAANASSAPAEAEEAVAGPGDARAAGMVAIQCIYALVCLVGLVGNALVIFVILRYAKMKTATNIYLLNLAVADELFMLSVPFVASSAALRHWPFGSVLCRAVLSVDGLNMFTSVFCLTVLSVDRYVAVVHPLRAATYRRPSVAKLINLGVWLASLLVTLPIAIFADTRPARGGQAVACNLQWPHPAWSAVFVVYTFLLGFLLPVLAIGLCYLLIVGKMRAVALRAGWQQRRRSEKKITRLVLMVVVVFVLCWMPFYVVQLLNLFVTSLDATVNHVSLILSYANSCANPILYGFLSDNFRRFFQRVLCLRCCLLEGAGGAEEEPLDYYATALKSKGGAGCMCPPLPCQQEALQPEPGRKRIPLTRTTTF
The target of assay [4] is Somatostatin receptor type 3 (Homo sapiens, UniProt P32745). The experiment in a line: Displacement of [125I](Leu8,D-Trp22,Tyr25)-SRIF28 from human sst3 receptor. The method in brief:
as §1

In assay [5] the target is Somatostatin receptor type 2 (Homo sapiens, UniProt P30874). Briefly: Displacement of [125I](Leu8,D-Trp22,Tyr25)-SRIF28 from human sst2 receptor. In outline: as §1
Sequence of Somatostatin receptor type 2 (P30874 whole entry): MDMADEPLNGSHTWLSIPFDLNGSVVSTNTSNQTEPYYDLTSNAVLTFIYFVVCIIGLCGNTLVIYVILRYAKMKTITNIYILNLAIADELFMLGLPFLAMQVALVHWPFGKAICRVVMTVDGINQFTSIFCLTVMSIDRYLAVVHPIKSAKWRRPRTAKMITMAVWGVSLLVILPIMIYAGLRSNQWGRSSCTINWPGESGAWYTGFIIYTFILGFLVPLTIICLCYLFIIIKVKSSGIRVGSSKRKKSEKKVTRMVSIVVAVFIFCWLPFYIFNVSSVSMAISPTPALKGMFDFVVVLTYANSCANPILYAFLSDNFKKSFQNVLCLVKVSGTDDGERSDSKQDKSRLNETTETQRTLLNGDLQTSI
Assay [6] has as its target T1, Somatostatin receptor type 5. Briefly: Binding affinity to sst5 receptor.

Sequence of Somatostatin receptor type 1 (P30872 whole entry): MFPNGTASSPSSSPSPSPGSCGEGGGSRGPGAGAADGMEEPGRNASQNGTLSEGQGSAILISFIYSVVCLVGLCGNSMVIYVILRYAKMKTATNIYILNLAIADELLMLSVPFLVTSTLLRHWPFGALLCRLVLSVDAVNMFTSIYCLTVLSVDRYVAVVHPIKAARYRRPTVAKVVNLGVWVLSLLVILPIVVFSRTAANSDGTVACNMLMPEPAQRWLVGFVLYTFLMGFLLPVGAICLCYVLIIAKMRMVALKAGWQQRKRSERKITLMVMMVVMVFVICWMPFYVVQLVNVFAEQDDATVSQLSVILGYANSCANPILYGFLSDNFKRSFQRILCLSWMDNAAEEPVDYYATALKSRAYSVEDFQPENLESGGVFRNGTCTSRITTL
T1 sequence (P35346 whole entry): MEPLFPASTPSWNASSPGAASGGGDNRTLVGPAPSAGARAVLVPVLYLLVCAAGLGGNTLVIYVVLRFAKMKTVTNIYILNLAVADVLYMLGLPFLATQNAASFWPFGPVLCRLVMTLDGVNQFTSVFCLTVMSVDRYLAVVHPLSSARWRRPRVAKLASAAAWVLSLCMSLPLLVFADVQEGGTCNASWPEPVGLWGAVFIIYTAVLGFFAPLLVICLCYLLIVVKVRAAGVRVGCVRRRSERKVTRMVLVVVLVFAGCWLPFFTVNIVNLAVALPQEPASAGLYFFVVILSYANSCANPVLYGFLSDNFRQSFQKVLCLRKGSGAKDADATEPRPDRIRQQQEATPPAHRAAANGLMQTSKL
Sequence of Somatostatin receptor type 3 (P32745 whole entry): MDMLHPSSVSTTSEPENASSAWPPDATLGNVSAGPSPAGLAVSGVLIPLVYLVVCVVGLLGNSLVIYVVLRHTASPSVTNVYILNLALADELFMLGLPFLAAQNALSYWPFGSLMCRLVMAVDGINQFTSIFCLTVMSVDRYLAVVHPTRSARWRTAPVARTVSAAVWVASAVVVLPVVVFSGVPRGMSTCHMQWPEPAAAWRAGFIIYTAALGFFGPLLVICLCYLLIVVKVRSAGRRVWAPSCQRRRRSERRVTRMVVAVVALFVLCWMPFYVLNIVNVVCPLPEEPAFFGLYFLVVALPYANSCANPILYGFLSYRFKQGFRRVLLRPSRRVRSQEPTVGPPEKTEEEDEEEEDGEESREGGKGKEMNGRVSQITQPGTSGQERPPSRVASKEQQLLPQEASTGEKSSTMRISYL

A word on the IC50: it is the concentration needed to halve the response being measured. For `C[C@@H](O)[C@@H]1NC(=O)[C@H](CCCCN)NC(=O)[C@@H](Cc2c[nH]c3ccccc23)NC(=O)[C@H](Cc2ccccc2)NC(=O)[C@@H](NC(=O)[C@H](N)Cc2ccccc2)C/C=C\C[C@@H](C(=O)N[C@H](CO)[C@@H](C)O)NC1=O`, the IC50 was above 1000 nM in assay [1]; 28 nM in assay [2]; 412 nM in assay [3]; above 1000 nM in assay [4]; 44 nM in assay [5].
Consider `C[C@H](N)COC(=O)[C@H](CCCCN)NC(=O)Cc1c(-c2ccc3ccccc3c2)[nH]c2c1ccc1ccccc12`, for which the IC50 in assay [6] was 0.4 nM.
As for `C[C@@H](O)[C@@H](CO)NC(=O)[C@@H]1C/C=C\C[C@H](NC(=O)[C@H](N)Cc2ccccc2)C(=O)N[C@@H](Cc2ccccc2)C(=O)N[C@H](Cc2c[nH]c3ccccc23)C(=O)N[C@@H](CCCCN)C(=O)N[C@@H](Cc2ccccc2)C(=O)N1`, the IC50 in assay [1] was 961 nM; in assay [2] it was 206 nM; in assay [3], 141 nM; in assay [4] it was above 1000 nM; in assay [5], above 1000 nM.
As for `C[C@@H](O)[C@@H]1NC(=O)[C@H](CCCCN)NC(=O)[C@@H](Cc2c[nH]c3ccccc23)NC(=O)[C@H](Cc2ccccc2)NC(=O)[C@@H](NC(=O)[C@H](N)Cc2ccccc2)CCCC[C@@H](C(=O)N[C@H](CO)[C@@H](C)O)NC1=O`, the IC50 in assay [1] is above 1000 nM; in assay [2], 203 nM; in assay [3], 214 nM; in assay [4], above 1000 nM; in assay [5] it was 49 nM.
In turn, `CC(C)[C@@H]1NC(=O)[C@H](CCCCN)NC(=O)[C@@H](Cc2c[nH]c3ccccc23)NC(=O)[C@H](Cc2ccc(O)cc2)NC(=O)[C@H](Cc2ccccc2)NCCNC(=O)CCCN([C@@H](Cc2ccccc2)C(=O)N[C@H](C(N)=O)[C@@H](C)O)C1=O` (H-[N(2-aminoethyl)Phe]Y[dW]KV[Phe(Nα-(CH2)3CO)]T-NH2; lactam 1-6) came in with an IC50 in assay [6] of 67 nM.
